Assay results taken from paper PMC9382663 (Nature, 2022).
Where no end group is shown, it is not given here. [ ]: non-standard residue; d: D form. pS = N[C@@H](COP(=O)(O)O)C(=O)O

How the values were obtained:
[1] = tested on: plasma antibody reactivity against EBNA1AA386–405; assay: Plasma ELISA with blocking of plasma IgG; type: binding, human; conditions: blocking peptide 10 μg/ml, 2 h RT; nine high-reactivity MS samples
Procedure, shortened: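 384-well plates are coated overnight at 4°C with recombinant Protein G (2μg/ml) and washed 6x with PBST. Plasma (1:100) is bound overnight at 4°C, washed again, then blocked 2 h at RT with 10μg/ml peptide (scrambled control, EBNA1 AA386–405 or GlialCAM AA370–389 pSer376). Read-out is OD 450 nm normalized to the unblocked sample, with quadruplicate wells.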

[2] = tested on: EBNA1AA386–405; assay: Mouse plasma IgG ELISA against EBNA1 peptide; type: in vivo, SJL/J mice; conditions: immunized mice, plasma 1:100
[3] = tested on: GlialCAM ICD; assay: Mouse plasma IgG ELISA against GlialCAM ICD; type: in vivo, SJL/J mice; conditions: immunized mice, plasma 1:100
[4] = tested on: splenocytes and lymph node cells; assay: T cell proliferation by 3H-thymidine incorporation; type: cell-based, mouse; conditions: cells pooled from n=10 immunized mice
[5] = tested on: experimental autoimmune encephalomyelitis (EAE); assay: EAE after peptide immunization; type: in vivo, SJL/J mice; conditions: spinal cord histology, day 50; vs. scrambled peptide
[6] = tested on: mouse splenocytes and lymph node cells; assay: Cytokine ELISA in cell culture supernatant; type: cell-based; conditions: cells of immunized mice re-stimulated with peptide
[7] = biological target: T1, EBNA1_(AA386–405) 20mer peptide (Epstein-Barr virus); assay: ELISA
T1 chain: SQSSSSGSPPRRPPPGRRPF

[8] = biological target: T2, biotinylated GlialCAM_(AA370–389 pSer376) peptide (human) (UniProt Q14CZ8); assay: BLI
T2 sequence (peptide): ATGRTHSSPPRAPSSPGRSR

[9] = biological target: T3, biotinylated GlialCAM_(AA370–389 pSer376 pSer377) peptide (human) (UniProt Q14CZ8); assay: BLI
T3 sequence (peptide): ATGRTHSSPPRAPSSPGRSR

[10] = biological target: T4, biotinylated native GlialCAM_(AA370–389) peptide (Homo sapiens, UniProt Q14CZ8); assay: BLI
T4 chain: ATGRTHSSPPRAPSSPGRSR

[11] = biological target: EBNA1 full-length protein AA1–641 (Epstein-Barr virus, strain ; …, UniProt P03211); assay: BLI
[12] = biological target: T5, biotinylated EBNA1_(AA386–405) peptide (Epstein-Barr virus, sequence as B95-8); assay: BLI
T5 chain: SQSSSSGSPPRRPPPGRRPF

[13] = biological target: GlialCAM protein (bio-layer interferometry) (Homo sapiens, UniProt Q14CZ8); assay: BLI
[14] = biological target: actin filament associated protein 1 (AFAP1) on the HuProt microarray (Homo sapiens (Human)., UniProt Q8N556); assay: peptide or protein array
[15] = biological target: unmutated ancestor of MS39p2w174 (germline) (human); assay: BLI

Chain of actin filament associated protein 1 (AFAP1) on the HuProt microarray (Q8N556 whole entry): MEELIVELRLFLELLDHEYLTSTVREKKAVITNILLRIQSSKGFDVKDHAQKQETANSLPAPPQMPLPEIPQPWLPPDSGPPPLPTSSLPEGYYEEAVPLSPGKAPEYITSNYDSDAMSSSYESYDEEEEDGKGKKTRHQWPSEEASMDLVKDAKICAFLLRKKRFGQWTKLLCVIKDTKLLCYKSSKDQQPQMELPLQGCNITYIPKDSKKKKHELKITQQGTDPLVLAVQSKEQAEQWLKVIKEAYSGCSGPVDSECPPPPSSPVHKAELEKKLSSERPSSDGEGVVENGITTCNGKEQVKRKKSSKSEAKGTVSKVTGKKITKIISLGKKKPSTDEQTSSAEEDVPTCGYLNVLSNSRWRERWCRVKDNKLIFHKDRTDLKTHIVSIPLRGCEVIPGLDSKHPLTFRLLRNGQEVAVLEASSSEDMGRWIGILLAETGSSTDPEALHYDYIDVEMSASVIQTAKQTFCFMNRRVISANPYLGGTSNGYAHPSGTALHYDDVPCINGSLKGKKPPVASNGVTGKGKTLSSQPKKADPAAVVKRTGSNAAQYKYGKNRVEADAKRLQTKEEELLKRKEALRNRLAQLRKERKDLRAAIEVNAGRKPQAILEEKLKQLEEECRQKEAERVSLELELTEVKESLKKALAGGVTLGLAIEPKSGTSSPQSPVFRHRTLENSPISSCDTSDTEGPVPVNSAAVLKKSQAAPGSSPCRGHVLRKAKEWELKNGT
Chain of EBNA1 full-length protein AA1–641 (P03211 whole entry, the tested form may be a part): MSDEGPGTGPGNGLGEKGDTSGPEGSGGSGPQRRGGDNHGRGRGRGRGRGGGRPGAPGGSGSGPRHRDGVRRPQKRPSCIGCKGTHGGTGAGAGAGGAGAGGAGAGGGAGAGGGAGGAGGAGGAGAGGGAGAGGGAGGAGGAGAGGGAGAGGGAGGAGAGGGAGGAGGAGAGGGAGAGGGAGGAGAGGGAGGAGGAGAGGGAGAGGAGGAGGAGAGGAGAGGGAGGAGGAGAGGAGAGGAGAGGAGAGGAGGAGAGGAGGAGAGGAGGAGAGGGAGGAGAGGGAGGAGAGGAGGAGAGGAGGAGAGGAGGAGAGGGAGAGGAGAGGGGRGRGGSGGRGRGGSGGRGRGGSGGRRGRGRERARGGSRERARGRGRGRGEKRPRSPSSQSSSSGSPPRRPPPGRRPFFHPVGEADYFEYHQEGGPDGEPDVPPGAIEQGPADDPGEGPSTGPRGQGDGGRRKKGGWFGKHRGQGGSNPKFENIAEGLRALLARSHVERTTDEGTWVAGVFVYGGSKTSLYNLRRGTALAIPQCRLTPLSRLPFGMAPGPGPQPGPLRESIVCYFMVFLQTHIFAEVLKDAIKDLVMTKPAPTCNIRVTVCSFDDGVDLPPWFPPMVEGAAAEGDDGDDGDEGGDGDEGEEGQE

Molecule: GlialCAMAA370–389 pSer376: GlialCAM 20mer peptide phosphorylated at Ser376 (ATGRTH[pS]SPPRAPSSPGRSR)
- blocking of anti-EBNA1AA386–405 plasma reactivity [1]: inhibition

Molecule: SQSSSSGSPPRRPPPGRRPF [EBNA1AA386–405]
- plasma IgG response to EBNA1AA386–405 [2]: robust antibody responses
- plasma IgG response to GlialCAM ICD [3]: robust antibody responses
- CD4+ T cell response [4]: strong CD4+ T cell response
- CNS immune cell infiltration (H&E) [5]: enhanced CNS immune cell infiltration
- demyelination (Luxol Fast Blue) [5]: enhanced
- IL-17 secretion [6]: suppressed
- secretion of IFN-γ, TNF, IL-12, IL-6 and IL-10 [6]: stimulated the secretion

B1: mAb MS39p2w174 (antibody, V domains shown)
VH: QVQLVESGGGLVKPGGSLRLSCVSSGFTFSNYWMSWVRQAPGGGLEWVANINQDGSEKYYVDSVKGRFTSSRDNTKNSLFLQLNSLRAEDTGIYYCTRDPPYFDNWGQGTLVTVSS
VL: DVVLTQSPLSLPVILGQPASISCRSSQSLVYSDGRTYLNWFQQRPGQSPRRLIYKISKRDSGVPERFSGSGSGTDFTLEISRVEAEDVGIYYCMQGSHWPVTFGQGTKVEIK
- binding result [7]: binds
- Kd [8]: 6.1 nM
- Kd [9]: 3.73 nM
- Kd [10]: 302 nM
- Kd [11]: 1.99 nM
- Kd [12]: 2.67 nM
- Kd [13]: 0.19 nM
- binding result [14]: binds

B2: GlialCAM protein (bio-layer interferometry) (natural protein)
chain: VNITSPVRLIHGTVGKSALLSVQYSSTSSDRPVVKWQLKRDKPVTVVQSIGTEVIGTLRPDYRDRIRLFENGSLLLSDLQLADEGTYEVEISITDDTFTGEKTINLTVDVPISRPQVLVASTTVLELSEAFTLNCSHENGTKPSYTWLKDGKPLLNDSRMLLSPDQKVLTITRVLMEDDDLYSCMVENPISQGRSLPVKITVYRRSSLYIILSTGGIFLLVTLVTVCACWKPSKRKQKKLEKQNSLEYMDQNDDRLKPEADTLPRSGEQERKNPMALYILKDKDSPETEENPAPEPRSATEPGPPGYSVSPAVPGRSPGLPIRSARRYPRSPARSPATGRTHSSPPRAPSSPGRSRSASRTLRTAGVHIIREQDEAGPVEISA
- Kd [15]: 10.5 nM
